Source: PubChem BioAssay
A selection: hits, their analogues and other compounds. The true share with any hit is near 1.7%.
Vif imaging = HIV Vif self-association inhibitors, primary screen, imaging, HEK293T, single point; inhibition, % at 7.49 µM; HEK293T cells, Vif self-association by quenched fluorescence, 24 h; 340,000 tested, 0.35% active; in the data active means inhibition above about 50%, passing the limit was not always enough
Pemphigus Ab inh = inhibitors of pemphigus antibody binding to DSG3, primary screen, biochemical, bead-based, flow cytometry, scFv-GFP. binding (percent of control), % at 10 µM. Desmoglein-3 (Homo sapiens), P32926. 310,000 tested, 0.48% active. DSG3-coupled beads, scFv-anti-DSG3-GFP binding; hits give low values;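 active means binding more than 3 SD below its plate's average and above zero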;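 further: hits lower antibody fragment binding to DSG3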
Target sequence (P32926 whole entry, looked up, the tested form may be a part): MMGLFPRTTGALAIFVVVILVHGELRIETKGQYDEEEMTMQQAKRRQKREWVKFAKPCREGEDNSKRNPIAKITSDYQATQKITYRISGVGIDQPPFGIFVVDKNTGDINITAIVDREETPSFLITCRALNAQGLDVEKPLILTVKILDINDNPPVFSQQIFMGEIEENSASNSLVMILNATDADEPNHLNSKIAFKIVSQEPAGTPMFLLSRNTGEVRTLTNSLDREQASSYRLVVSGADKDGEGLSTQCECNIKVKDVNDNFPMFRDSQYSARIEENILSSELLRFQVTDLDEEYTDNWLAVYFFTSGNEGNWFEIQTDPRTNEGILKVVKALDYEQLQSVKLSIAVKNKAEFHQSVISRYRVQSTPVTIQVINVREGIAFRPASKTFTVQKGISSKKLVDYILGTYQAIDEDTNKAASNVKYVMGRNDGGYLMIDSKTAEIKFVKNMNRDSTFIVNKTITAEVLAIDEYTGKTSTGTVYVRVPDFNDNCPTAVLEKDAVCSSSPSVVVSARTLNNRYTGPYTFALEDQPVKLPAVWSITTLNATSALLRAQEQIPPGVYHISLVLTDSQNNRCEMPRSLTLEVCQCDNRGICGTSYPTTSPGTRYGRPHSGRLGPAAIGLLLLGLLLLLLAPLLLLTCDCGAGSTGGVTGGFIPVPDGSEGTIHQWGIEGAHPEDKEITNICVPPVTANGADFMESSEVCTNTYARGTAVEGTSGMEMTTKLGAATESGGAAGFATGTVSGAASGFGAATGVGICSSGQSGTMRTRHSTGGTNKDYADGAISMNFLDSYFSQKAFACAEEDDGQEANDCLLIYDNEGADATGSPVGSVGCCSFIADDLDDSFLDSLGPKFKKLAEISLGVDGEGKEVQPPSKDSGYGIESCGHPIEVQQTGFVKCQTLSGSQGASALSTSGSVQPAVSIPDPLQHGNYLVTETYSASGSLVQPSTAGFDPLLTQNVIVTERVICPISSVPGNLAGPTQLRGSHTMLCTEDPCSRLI
Myeloid diff MLP = induction of myeloid progenitor differentiation, primary screen, cell-based, flow cytometry, MLPCN library; ER-HoxA9 myeloid progenitors, lysozyme-GFP differentiation; calls only at 10 µM; 360,000 tested, 1% active;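 active means normalized GFP-positive differentiation at or above the plate's own cutoff, the solvent-only control mean plus 3 SD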;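 further: cells exposed to compound for four days before flow analysis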
T cell HTS = modulators of CD8 T cell-vesicle binding, primary screen, mouse 2C CD8+ T cells, flow cytometry | 330,000 tested, 0.068% active | 2C CD8+ T cell-vesicle binding; hits give low values | response (vesicle binding), % at 7 µM;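 active means response, share of CD8 T cells binding vesicles, and their 90th percentile fluorescence all below set limits, cut at about 80% in these data, passing the limit was not always enough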;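 further: values below 100% mean blocked vesicle binding to the CD8+ T cells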
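material = purified 2C TCR transgenic mouse naive CD8+ T cells | controls = Unloaded micro-vesicles (low), QL9 vesicles with 0.7% DMSO (high) | detection = cytometric PE anti-B7-1 and Alexa647 anti-CD8 signals after 1% paraformaldehyde fixation | incubation = binding step 1.5 h, 37 °C, antibody labelling 20 min, ice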
Myeloid diff CP1 = inducers of myeloid progenitor differentiation, confirmation, cell-based, GFP/Mac1 flow cytometry, cherry pick 01. 2,300 tested, 2% active. ER-HoxA9 myeloid progenitors, GFP/Mac1 double-positive flow. shares compounds with Myeloid diff MLP. calls only. AID 651706, 2012;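 active means share of green or green-and-red cells above 9 and 9% in run 1 or 4 and 3% in run 2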
GFP autofluor = flagged as fluorescent in myeloid differentiation counter-screen; AID 651707; shares compounds with Myeloid diff MLP; fluorescence response, % (no concentration beside the values); ER-HoxA9 myeloid progenitors, no estrogen, GFP autofluorescence flow cytometry; vehicle wells 0%, positive control 100%; 2,300 tested, 7.4% active;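 active means over 5% cells positive for green fluorescent reporter, or over 2% positive for both it and APC stain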;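 further: range taken on the double positive population between DMSO and positive control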
The depositor's hits bear a star.

`CC1(C)NC(=O)N(CCCCOc2ccc(Cl)cc2)C1=O` gave Vif imaging 5.3, Pemphigus Ab inh 104.5, Myeloid diff MLP inactive, T cell HTS 442.1, Myeloid diff CP1 inactive and GFP autofluor 0.0.
For O=C1c2ccccc2NC(c2ccc(F)cc2)N1Cc1ccco1 (configuration not stated) the results were Pemphigus Ab inh 104.3, Myeloid diff MLP inactive, T cell HTS 217.1, Myeloid diff CP1 inactive and GFP autofluor 0.5.
Screening Cc1ccc(C(C(=O)NC2CCCCC2)N(C(=O)Cc2c[nH]c3ccccc23)c2ccccc2)o1 (configuration not stated) returned Vif imaging 7.2, Pemphigus Ab inh 106.2, Myeloid diff MLP active, T cell HTS 698.2, Myeloid diff CP1 inactive and GFP autofluor 0.3.
For CC(=O)C1C(c2ccc(OC(F)F)cc2)NC(=O)NC1(O)C(F)(F)F (configuration not stated) the results were Vif imaging 0.6, Pemphigus Ab inh 96.9, Myeloid diff MLP inactive and T cell HTS 450.7.
Screening CCOC(=O)C1(CC2CC2)CCN(C(=O)c2cccnc2C)CC1 returned Vif imaging -6.7, Myeloid diff MLP inactive, T cell HTS 247.9, Myeloid diff CP1 inactive and GFP autofluor 0.3.
COc1cc(/C=C(\C#N)C(=O)Nc2ccccc2F)ccc1OCCN1CCOCC1 was read as Pemphigus Ab inh 102.7, Myeloid diff MLP inactive and T cell HTS 398.0.
`Cc1nc(C)c(/C(O)=C/c2nc3ccccc3oc2=O)s1` gave Vif imaging 5.4, Pemphigus Ab inh 103.3, Myeloid diff MLP active, T cell HTS 311.5, Myeloid diff CP1 inactive and GFP autofluor 0.4.
Screening Cc1cc(-c2cc(-c3ccc(Cl)cc3)nc(N)c2C#N)co1 returned Vif imaging 0.0, Pemphigus Ab inh 97.6, Myeloid diff MLP active, T cell HTS 295.3, Myeloid diff CP1 inactive and GFP autofluor 0.2.
`COc1ccc(OCC(=O)OCCN2C(=O)c3ccccc3C2=O)cc1` gave Vif imaging -0.3, Pemphigus Ab inh 99.8, Myeloid diff MLP active, T cell HTS 283.6, Myeloid diff CP1 inactive and GFP autofluor 0.0.
Screening O=C(Oc1c(Cl)cc(Cl)c2cccnc12)N1CCOCC1 returned Vif imaging 18.5, Pemphigus Ab inh 93.7, Myeloid diff MLP inactive and T cell HTS 424.4.
Screening CN(C)CCN1CCc2ccccc21 returned Vif imaging -3.2, Myeloid diff MLP active, T cell HTS 504.3, Myeloid diff CP1 inactive and GFP autofluor 0.0.
`Oc1ccc(/C=N/NC(=S)Nc2cccnc2)cc1` gave Vif imaging -7.0, Pemphigus Ab inh 101.3, Myeloid diff MLP inactive, T cell HTS 80.0, Myeloid diff CP1 inactive and GFP autofluor 0.3.
CCCNC(=O)C1(C)CCN(C(=O)C2(c3ccc(Cl)cc3)CCCC2)C1 (configuration not stated) was read as Myeloid diff MLP inactive.
`O=c1onc(-c2ccccc2)n1Cc1ccc([N+](=O)[O-])cc1` gave Vif imaging -2.6, Pemphigus Ab inh 97.3 and Myeloid diff MLP inactive.
Cc1c(C(=O)N2CCN(c3ccccc3)CC2)sc2ncnc(N3CCN(c4ccccn4)CC3)c12 was read as Vif imaging 19.8, Pemphigus Ab inh 97.9, Myeloid diff MLP active, T cell HTS inactive, Myeloid diff CP1 inactive and GFP autofluor 0.0.
Screening Cn1ccnc1SCC(=O)Nc1cc(C(F)(F)F)ccc1N1CCOCC1 returned Vif imaging -4.1, Pemphigus Ab inh 106.9, Myeloid diff MLP inactive, T cell HTS 209.9, Myeloid diff CP1 inactive and GFP autofluor 0.0.
COc1cc(C(C)=O)ccc1OCC(=O)NCc1ccccc1CN1CCCC1 was read as Vif imaging 0.4, Pemphigus Ab inh 102.4 and Myeloid diff MLP inactive.
For Cc1ccc(CNC(=O)COC(=O)c2nc(-c3ccccc3)oc2C)cc1 the results were Vif imaging 2.1, Myeloid diff MLP inactive, T cell HTS 496.2, Myeloid diff CP1 inactive and GFP autofluor 0.0.
Screening COc1cc2cc(CCOC(=O)c3ccc(C#N)cc3)oc(=O)c2cc1OC returned Pemphigus Ab inh 102.9, Myeloid diff MLP inactive and T cell HTS 606.9.
`CC(=O)N1CN(C2CC(C)(C)NC(C)(C)C2)Cc2c1sc1c2CCCC1` gave Vif imaging -1.1, Pemphigus Ab inh 105.2, Myeloid diff MLP inactive and T cell HTS 289.9.
`C[C@@H]1CN([C@H](C)CO)C(=O)CCCn2nncc2CO[C@H]1CN(C)Cc1cccc(C(=O)O)c1` gave Pemphigus Ab inh 101.6 and Myeloid diff MLP inactive.
CNc1ccccc1C(=O)OCC(=O)N1CCc2ccccc2C1 was read as Vif imaging inconclusive, Pemphigus Ab inh 102.2 and Myeloid diff MLP inactive.
O=C(COc1ccc(-n2cnnn2)cc1)Nc1ccc(F)c(F)c1 was read as Vif imaging 9.4, Pemphigus Ab inh 94.2, Myeloid diff MLP inactive, T cell HTS 336.8, Myeloid diff CP1 inactive and GFP autofluor 0.4.
`O=S1(=O)C[C@H](N2CCC(Cc3ccccc3)CC2)[C@@H](COCc2ccccc2)N1` gave Myeloid diff MLP inactive.
For Cc1noc(C)c1C(=O)OCC(=O)Nc1ccccc1SCC#N the results were Vif imaging 7.2, Myeloid diff MLP active, T cell HTS 623.7, Myeloid diff CP1 inactive and GFP autofluor 56.9*.
CCN(CC(=O)Nc1ccccc1C(F)(F)F)C(=O)c1ccc(-n2nc(C)c(CCC(=O)OC)c2C)cc1 was read as Vif imaging -4.3, Pemphigus Ab inh 113.4 and Myeloid diff MLP inactive.
For COc1ccc(CNC(=O)C2CCCN(S(=O)(=O)c3c(C)n[nH]c3C)C2)cc1 (configuration not stated) the results were Vif imaging inconclusive, Pemphigus Ab inh 106.8, Myeloid diff MLP inactive, T cell HTS 455.3, Myeloid diff CP1 inactive and GFP autofluor 1.6.
`CC(C)c1ccc(NC(=O)CN(C)C2=NS(=O)(=O)c3ccccc32)cc1` gave Vif imaging 11.6, Pemphigus Ab inh 101.5 and Myeloid diff MLP inactive.
Screening COc1ccc(Oc2nccc(OC)c2C#N)cc1 returned Vif imaging 33.8, Pemphigus Ab inh 99.1, Myeloid diff MLP inactive and T cell HTS 584.4.
For CCOc1ccc(CCN2C(=O)C(=O)N([C@@H](Cc3ccccc3)CN3CCC[C@H]3CN3C(=O)C(=O)NC[C@@H]3CC(C)C)C[C@@H]2Cc2ccc(O)cc2)cc1 the results were Myeloid diff MLP inactive, Myeloid diff CP1 inactive and GFP autofluor 0.3.
